# Reference: ChEMBL document CHEMBL1121429, “Soft drugs. 1. Labile quaternary ammonium salts as soft antimicrobials” (J Med Chem, 1980)
# Key:
# Salmonella typhimurium [1] = assay: Minimum inhibitory concentration of salt was tested against Salmonella Typhimurium […] at 0.1 M NaH2PO4 adjusted to pH 7.0; format: functional; details: Salmonella enterica
# Pseudomonas aeruginosa [2] = assay: Sterilization time for contact germicidal efficiency (CGE) of salt was tested against at Pseudomonas aeruginosa at pH 7.0, concentration 1031 ppm; format: functional, organism-based
# Pseudomonas aeruginosa [3] = assay: Sterilization time for contact germicidal efficiency (CGE) of salt was tested against at Pseudomonas aeruginosa at pH 6.0, concentration 1007 ppm; format: functional, organism-based
# Pseudomonas aeruginosa [4] = assay: Sterilization time for contact germicidal efficiency (CGE) of salt was tested against at Pseudomonas aeruginosa at pH 8.0, concentration 1042 ppm; format: functional, organism-based
# Staphylococcus aureus [5] = assay: Sterilization time for contact germicidal efficiency (CGE) of salt was tested against Staphylococcus aureus at pH 7.0, concentration 1031 ppm; format: functional, organism-based
# Streptococcus pyogenes [6] = assay: Sterilization time for contact germicidal efficiency (CGE) of salt was tested against at Streptococcus pyogenes at pH 6.0, concentration 1007 ppm; format: functional, organism-based
# Staphylococcus aureus [7] = assay: Minimum inhibitory concentration of salt was tested against Staphylococcus aureus aureus at 0.1 M NaH2PO4 adjusted to pH 7.0; format: functional
# How it was run: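 Bacteria grown 18-20 h at 37 °C in tryptose phosphate broth, adjusted to OD650 0.01, then diluted into double-strength medium to about 2 × 10^5 viable organisms/mL. Compound in 0.1 M NaH2PO4 pH 7.0 was serially twofold diluted into sterile water and added 1:1 to the cultures. MIC read after 18-20 h at 37 °C, with viability, sterility and buffer controls.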
# Staphylococcus aureus [8] = assay: Sterilization time for contact germicidal efficiency (CGE) of salt was tested against at Staphylococcus aureus at pH 7.0, concentration 1031 ppm; format: functional, organism-based
# Staphylococcus aureus [9] = assay: Sterilization time for contact germicidal efficiency (CGE) of salt was tested against at Staphylococcus aureus at pH 8.0, concentration 1042 ppm; format: functional, organism-based
# Streptococcus pyogenes [10] = assay: Sterilization time for contact germicidal efficiency (CGE) of salt was tested against at Streptococcus pyogenes at pH 8.0, concentration 1042 ppm; format: functional, organism-based
# Staphylococcus aureus [11] = assay: Sterilization time for contact germicidal efficiency (CGE) of salt was tested against at Staphylococcus aureus at pH 6.0, concentration 1007 ppm; format: functional, organism-based
# Streptococcus pyogenes [12] = assay: Sterilization time for contact germicidal efficiency (CGE) of salt was tested against at Streptococcus pyogenes at pH 7.0, concentration 1031 ppm; format: functional, organism-based
# Bacillus subtilis [13] = system: Bacillus subtilis
# Pseudomonas aeruginosa [14] = system: Pseudomonas aeruginosa
# Streptococcus pyogenes [15] = system: Streptococcus pyogenes
# Salmonella typhimurium [16] = system: Salmonella typhimurium
# Pseudomonas aeruginosa [17] = assay: Sterilization time for contact germicidal efficiency (CGE) of salt was tested against Pseudomonas aeruginosa at pH 7.0, concentration 610 ppm; format: functional
# How it was run: (§1)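 Test solutions of the quaternary salt in buffer stood 30 min at room temperature. 0.2 mL of overnight broth culture was added to 5 mL of solution. Inocula: S. aureus ATCC 6538 6-8 × 10^6 cfu/mL, P. aeruginosa ATCC 9027 12-13 × 10^6/mL, S. pyogenes ATCC 19615 5 × 10^6 cfu/mL. At 0.5-30 min intervals a loop was subcultured into nutrient broth and incubated 7 days at 37 °C. Sterilization time is the first interval giving no growth.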
# Streptococcus pyogenes [18] = assay: Sterilization time for contact germicidal efficiency (CGE) of salt was tested against Streptococcus pyogenes at pH 7.0, concentration 610 ppm; format: functional; how it was run: as §1
# Staphylococcus aureus [19] = assay: Sterilization time for contact germicidal efficiency (CGE) of salt was tested against Staphylococcus aureus at pH 7.0, concentration 610 ppm; format: functional; how it was run: as §1
# [20] = Toxicity of the salt was tested on white swiss male mice after intraperitoneal administration; format: organism-based; details: mouse, in vivo, ip
# How it was run: (§2)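 Male White Swiss mice (MCR-ICR), 20-23 g, 10-20 per dose. Salt given in isotonic NaCl, pH 7.0 (adjusted with sodium bicarbonate). LD50 with confidence limits was calculated by Litchfield–Wilcoxon.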
# [21] = Toxicity of the salt was tested on white swiss male mice after intravenous administration; format: organism-based; details: mouse, in vivo; how it was run: as §2
# [22] = Toxicity of the salt was tested on white swiss male mice after oral administration; format: organism-based; details: mouse, in vivo
# How it was run: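 Male White Swiss mice (MCR-ICR), 20-23 g, 10-20 per dose, dosed orally. At higher doses the salt was given in 0.8% NaCl brought to pH 5.84 with sodium bicarbonate. LD50 was calculated by Litchfield–Wilcoxon.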
# Bacillus subtilis [23] = assay: Minimum inhibitory concentration of salt was tested against Bacillus subtilis at 0.1 M NaH2PO4 adjusted to pH 7.0; format: functional
# Pseudomonas aeruginosa [24] = assay: Minimum inhibitory concentration of salt was tested against Pseudomonas aeruginosa at 0.1 M NaH2PO4 adjusted to pH 7.0; format: functional
# Streptococcus pyogenes [25] = assay: Minimum inhibitory concentration of salt was tested against Streptococcus pyogenes aureus at 0.1 M NaH2PO4 adjusted to pH 7.0; format: functional
molecule,measurement,setting,value
CCCCCCCCCCCCCCCC(=O)OC[n+]1ccccc1.[Cl-],MIC,Salmonella typhimurium [1],1070 µg/mL
Hexadecyl-trimethyl-ammonium bromide,TIME,Pseudomonas aeruginosa [2],0.00833 h
same,TIME,Pseudomonas aeruginosa [3],0.00833 h
same,TIME,Pseudomonas aeruginosa [4],0.00833 h
same,TIME,Staphylococcus aureus [5],0.00833 h
same,TIME,Streptococcus pyogenes [6],0.00833 h
same,MIC,Staphylococcus aureus [7],< 2 p.p.m.
same,TIME,Staphylococcus aureus [8],0.00833 h
same,TIME,Staphylococcus aureus [9],0.00833 h
same,TIME,Streptococcus pyogenes [10],0.00833 h
same,TIME,Staphylococcus aureus [11],0.00833 h
same,TIME,Streptococcus pyogenes [12],0.00833 h
same,MIC,Bacillus subtilis [13],< 2 p.p.m.
same,MIC,Pseudomonas aeruginosa [14],128 p.p.m.
same,MIC,Streptococcus pyogenes [15],< 2 p.p.m.
same,MIC,Salmonella typhimurium [16],64.3 p.p.m.
CCCCCCCCCCCC(=O)O [DODECANOATE],Time,Pseudomonas aeruginosa [17],>30 min
same,Time,Streptococcus pyogenes [18],>30 min
same,Time,Staphylococcus aureus [19],>30 min
CCCCCCCCCCCC(=O)OC[N+]1=CN(C)CC1.[Cl-],LD50,[20],155 mg/kg
same,LD50,[21],75 mg/kg
same,LD50,[22],4110 mg/kg
CCCCCCCCCCCCCCCC(=O)OC[N+]1=CN(C)CC1.[Cl-],MIC,Bacillus subtilis [23],> 42.4 µg/mL
same,MIC,Pseudomonas aeruginosa [24],> 42.4 µg/mL
same,MIC,Streptococcus pyogenes [25],> 42.4 µg/mL
same,MIC,Staphylococcus aureus [7],1.3 µg/mL
same,MIC,Salmonella typhimurium [1],> 42.4 µg/mL
